Source: PMC8282703 (Clinical cancer research : an official journal of the …, 2021)
Several values for one entry are separate records, joined by “and”; a condition that tells them apart may be missing. Equal entries are not always repeated. Where two headings read alike, the source gives them in different places.

Experiments:
[1] = test system: Wee1 kinase; conditions: cited from earlier work
[2] = test system: pHH3, γH2AX, RAD51, pNbs1; test: DNA damage response and mitosis markers in paired tumor biopsies; format: in vivo, patients
Procedure, shortened: (§1)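 Expansion-cohort patients got 300 mg once daily on days 1-5 and 8-12 of 21-day cycles, with prophylactic anti-emetics. Paired 18-gauge core needle tumor biopsies were taken on C1D1 and C1D8 before the daily dose, after the 72-h dosing pause on days 6-7. Nuclear marker levels were assessed. pY15-Cdk, γH2AX and pNbs1 were reported as percent nuclear area positive. Patients were grouped by baseline pY15-Cdk.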

[3] = test system: Wee1 kinase; test: Nuclear pY15-Cdk1/2 in paired tumor biopsies; format: in vivo, patients
Procedure, shortened: as §1

[4] = test system: phospho-Cdk1; conditions: chemotherapy combinations, cited from earlier work
[5] = test system: advanced solid tumors; conditions: cited from earlier work
[6] = human, in vivo
[7] = test system: recurrent uterine serous carcinoma; conditions: adavosertib monotherapy; cited from earlier work
[8] = Plasma pharmacokinetics of adavosertib; conditions: human, oral, 300 mg
[9] = test system: PKMYT1; conditions: cited from earlier work
[10] = test system: advanced solid tumors; test: Phase 1 trial of adavosertib: tumor response by RECIST 1.1
[11] = twice daily x 5 doses for 2 weeks, in 3-week cycles; cited from earlier work

SMILES: C=CCn1c(=O)c2cnc(Nc3ccc(N4CCN(C)CC4)cc3)nc2n1-c1cccc(C(C)(C)O)n1 [adavosertib]
- Reduction of nuclear pY15-Cdk, twice-daily arm, individual patients ([1]; 2-5 hours after dose 5, 2 of 2 patients): 84% and 90%
- Wee1 kinase suppression (pY15-Cdk1/2 reduction), twice-daily arm ([1]; tumor biopsies 2-5 hours after the fifth dose): 80-90%
- Nuclear pHH3 levels between baseline and C1D8 ([2]; 8 patients): generally unchanged
- Changes in tumor levels of nuclear RAD51 ([2]; 8 patients, baseline vs C1D8): None of the 8 patients evaluable for pharmacodynamic response showed changes
- Levels of DNA repair markers (γH2AX and/or pNbs1) at C1D8 ([2]; both patients with significantly decreased pY15-Cdk): significant increases
- pHH3 positivity at C1D8, patient 1010056 ([2]; from 1.1% at baseline, best response PD, p < 0.0001): 4.1 % cells positive
- Alanine aminotransferase increased, Grade 1-2 (%) (human, in vivo): 11 (26%) patients (%)
- Anemia, Grade 1-2 (%) (human, in vivo): 20 (47%) patients (%)
- Anemia, Grade 3 (%) (human, in vivo): 9 (21%) patients (%)
- Anemia, any-grade (human, in vivo): 69%
- Anemia, ≥ grade 3 (human, in vivo): 21%
- Anorexia, Grade 1-2 (%) (human, in vivo): 17 (40%) patients (%)
- Aspartate aminotransferase increased, Grade 1-2 (%) (human, in vivo): 11 (26%) patients (%)
- Dehydration, Grade 1-2 (%) (human, in vivo): 5 (12%) patients (%)
- Dehydration, Grade 3 (%) (human, in vivo): 1 (2%) patients (%)
- Diarrhea, Grade 1-2 (%) (human, in vivo): 25 (60%) patients (%)
- Diarrhea, Grade 3 (%) (human, in vivo): 2 (5%) patients (%)
- Dose-limiting toxicities (type) (human, in vivo): grade 4 hematological toxicity and grade 3 fatigue
- Fatigue, Grade 1-2 (%) (human, in vivo): 19 (45%) patients (%)
- Fatigue, Grade 3 (%) (human, in vivo): 3 (7%) patients (%)
- Febrile neutropenia, Grade 3 (%) (human, in vivo): 1 (2%) patients (%)
- Gastrointestinal adverse events (nausea, vomiting, diarrhea) that were ≥ grade 3 (human, in vivo): ≤ 12%
- Hypoalbuminemia, Grade 1-2 (%) (human, in vivo): 9 (21%) patients (%)
- Hypocalcemia, Grade 1-2 (%) (human, in vivo): 3 (7%) patients (%)
- Hypocalcemia, Grade 3 (%) (human, in vivo): 1 (2%) patients (%)
- Hypocalcemia, grade 3 incidence (human, in vivo): 2%
- Hypokalemia, Grade 1-2 (%) (human, in vivo): 5 (12%) patients (%)
- Hypokalemia, Grade 3 (%) (human, in vivo): 1 (2%) patients (%)
- Hypokalemia, grade 3 incidence (human, in vivo): 2%
- Hypomagnesemia, Grade 1-2 (%) (human, in vivo): 7 (17%) patients (%)
- Hypomagnesemia, Grade 3 (%) (human, in vivo): 1 (2%) patients (%)
- Hypomagnesemia, grade 3 incidence (human, in vivo): 2%
- Hyponatremia, Grade 1-2 (%) (human, in vivo): 8 (19%) patients (%)
- Hyponatremia, Grade 3 (%) (human, in vivo): 1 (2%) patients (%)
- Hyponatremia, grade 3 incidence (human, in vivo): 2%
- Hypophosphatemia, Grade 1-2 (%) (human, in vivo): 10 (24%) patients (%)
- Hypophosphatemia, Grade 3 (%) (human, in vivo): 6 (14%) patients (%)
- Hypophosphatemia, ≥ grade 3 (human, in vivo): 14%
- Leukopenia, Grade 1-2 (%) (human, in vivo): 12 (29%) patients (%)
- Leukopenia, Grade 3 (%) (human, in vivo): 5 (12%) patients (%)
- Leukopenia, Grade 4 (%) (human, in vivo): 4 (10%) patients (%)
- Leukopenia, grade 4 events (human, in vivo): 10%
- Leukopenia, ≥ grade 3 (human, in vivo): 21%
- Lymphopenia, Grade 1-2 (%) (human, in vivo): 18 (43%) patients (%)
- Lymphopenia, Grade 3 (%) (human, in vivo): 12 (29%) patients (%)
- Lymphopenia, any-grade (human, in vivo): 71%
- Lymphopenia, ≥ grade 3 (human, in vivo): 29%
- Median duration until recovery, grade 3/4 leukopenia (human, in vivo): 5 days
- Median duration until recovery, grade 3/4 lymphopenia (human, in vivo): 18 days
- Median duration until recovery, grade 3/4 neutropenia (human, in vivo): 5 days
- Nausea, Grade 1-2 (%) (human, in vivo): 31 (74%) patients (%)
- Nausea, Grade 3 (%) (human, in vivo): 3 (7%) patients (%)
- Nausea, any grade, patients (human, in vivo): 81%
- Nausea, vomiting, or diarrhea, each, patients (human, in vivo): > 60%
- Neutropenia, Grade 1-2 (%) (human, in vivo): 5 (12%) patients (%)
- Neutropenia, Grade 3 (%) (human, in vivo): 4 (10%) patients (%)
- Neutropenia, Grade 4 (%) (human, in vivo): 5 (12%) patients (%)
- Neutropenia, grade 4 events (human, in vivo): 12%
- Thrombocytopenia, Grade 1-2 (%) (human, in vivo): 13 (31%) patients (%)
- Thrombocytopenia, Grade 3 (%) (human, in vivo): 5 (12%) patients (%)
- Thrombocytopenia, Grade 4 (%) (human, in vivo): 1 (2%) patients (%)
- Thrombocytopenia, grade 4 events (human, in vivo): 2%
- Vomiting, Grade 1-2 (%) (human, in vivo): 24 (57%) patients (%)
- Vomiting, Grade 3 (%) (human, in vivo): 5 (12%) patients (%)
- DLTs at dose levels other than 400 mg QD (in vivo): No DLTs
- Recommended phase 2 dose (RPh2D) (once daily on days 1-5 and 8-12 in 21-day cycles): 300 mg
- Upper respiratory infection, Grade 3 (%) (once-daily adavosertib, n = 42 patients): 1 (2%) patients (%)
- Increases in nuclear pY15-Cdk at C1D8 ([3]; 4 of 5 patients with low baseline pY15-Cdk (≤ 2.2% NAP), p < 0.0001): 192%-1094%
- Patients with tumor pY15-Cdk levels higher than baseline on C1D8 (pre-dose) ([3]; of 8 patients with evaluable biopsy pairs (of 5 with low baseline)): 4 patients
- Target suppression (phospho-Cdk1 attenuation) ([4]; adavosertib twice daily at 25 mg): not at 25 mg
- Target suppression (phospho-Cdk1 attenuation) ([4]; adavosertib twice daily at 200 mg or 225 mg): significant target suppression
- Overall response rate, twice-daily adavosertib ([5]; 25 enrolled patients, 90% confidence interval [1%, 23%]): 8%
- PRs, twice-daily adavosertib ([5]; among 25 enrolled patients): 2 patients
- Plasma concentrations day 5 versus day 1 [6]: higher on day 5 compared to day 1
- Preliminary overall response rate [7]: 29%
- concentration at 72 h [8]: > 5 nM
- Inhibition of PKMYT1 [9]: does not substantially inhibit PKMYT1
- Median number of treatment cycles, patients with SD ([10]; 20 patients, range 2-26): 4 cycles
- Patients with SD receiving ≥ 11 cycles of treatment ([10]; of 20 patients with SD): 5 patients
- Patients with best response of SD for ≥ 9 months ([10]; once-daily adavosertib): 5 patients
- Overall response rate ([10]; once-daily adavosertib, 42 enrolled patients, 90% confidence interval [6%, 26%]): 14%
- Patients with PR at the 400 mg dose level ([10]; out of the 3 enrolled, both ovarian cancer, dose-reduced to 300 mg): 2 patients
- Patients with PR at the MTD (300 mg) ([10]; out of the 26 enrolled at the MTD): 4 patients
- MTD, twice-daily regimen [11]: 225 mg
